Measurements reported in ChEMBL document CHEMBL1140923, “Discovery of imidazo[1,2-b]thiazole derivatives as novel SIRT1 activators” (J Med Chem, 2009).
pIC50: −log10 of the molar value. Activity calls are given as the source filed them. The calls are words filed in the database; no cut-off is given here.

Columns and labels:
Mus musculus [1] = assay: Antidiabetic activity in ob/ob mouse model assessed as reduction of fasting blood glucose level at 100 mg/kg, po daily once after 1 week relative to control; format: functional, organism-based; design: dose 100 mg/kg
How it was run: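 ob/ob mice received at 6 weeks of age were kept on a 60%-fat diet from at least 1 week before the study. They were sorted by body weight and glucose, then gavaged once daily with 100 mg/kg or vehicle (2% HPMC + 0.2% DOSS). Fasting blood glucose was measured. Analysis by one-way ANOVA with Dunnett's test.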

Mus musculus [2] = assay: Toxicity in diet-induced obesity C57BL/6 mouse model assessed as hemoglobin at 100 mg/kg, po daily once for 10 weeks; format: organism-based; design: dose 100 mg/kg, route oral; conditions: in vivo, 1680 h
How it was run: (§1)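 Male C57BL/6 mice were fed a 60%-fat diet from 9 weeks of age until about 40 g, in groups of 6-10. They were dosed by oral gavage once daily in 2% HPMC + 0.2% DOSS, with 29 at 100 mg/kg and rosiglitazone at 5 mg/kg, alongside vehicle groups on lean and high-fat diet. Fed glucose was read at weeks 2, 4, 6, 8 and 10. Clinical chemistry and hematology were also measured. Analysis by ANOVA.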

Rattus norvegicus [3] = assay: Antidiabetic activity in genetic Zucker fa/fa rat model assessed as reduction of fed blood glucose level at 100 mg/kg, po daily once after 3 weeks relative to control; format: functional, organism-based; design: dose 100 mg/kg
How it was run: (§2)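 Male Zucker fa/fa rats, housed singly, were gavaged daily from 7 weeks of age with 100 mg/kg or vehicle (2% HPMC + 0.2% DOSS), 5 per group. Fed tail-vein glucose was taken on day 22. Also on day 22, after an overnight fast, sodium pyruvate 1 g/kg was given ip and glucose was read at 0-90 min.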

Mus musculus [4] = assay: Antidiabetic activity in diet-induced obesity C57BL/6 mouse model assessed as reduction of fed blood glucose level at 100 mg/kg, po daily once for 1 week after 10 weeks; format: functional; design: scale not given: the % may be the effect or the level left; how it was run: as §1
Mus musculus [5] = assay: Antidiabetic activity in diet-induced obesity C57BL/6 mouse model assessed as reduction of plasma insulin level at 100 mg/kg, po daily once after 2 weeks; format: functional, organism-based; design: dose 100 mg/kg; how it was run: as §1
Cytochrome P450 3A4 = Cytochrome P450 3A4 (Homo sapiens, UniProt P08684); assay: Inhibition of CYP3A4 at 25 uM; format: ADME
Chain of Cytochrome P450 3A4 (P08684 whole entry): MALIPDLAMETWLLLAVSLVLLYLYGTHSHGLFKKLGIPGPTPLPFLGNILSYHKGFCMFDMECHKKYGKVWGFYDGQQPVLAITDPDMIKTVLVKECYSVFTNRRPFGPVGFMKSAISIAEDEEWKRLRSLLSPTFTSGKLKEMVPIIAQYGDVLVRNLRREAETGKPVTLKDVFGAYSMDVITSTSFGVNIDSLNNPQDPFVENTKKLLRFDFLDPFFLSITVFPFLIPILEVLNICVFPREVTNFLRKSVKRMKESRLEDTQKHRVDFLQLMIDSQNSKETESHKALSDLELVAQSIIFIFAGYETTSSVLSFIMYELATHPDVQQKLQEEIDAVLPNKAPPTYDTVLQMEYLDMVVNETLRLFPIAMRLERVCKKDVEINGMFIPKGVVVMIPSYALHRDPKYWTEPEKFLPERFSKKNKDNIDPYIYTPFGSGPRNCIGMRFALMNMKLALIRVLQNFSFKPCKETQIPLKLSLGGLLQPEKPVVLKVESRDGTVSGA
How it was run: (§3)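 Inhibition of CYP isozymes was tested up to a highest concentration of 25 µM.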

Salmonella typhimurium [6] = assay: Mutagenic activity in Salmonella Typhimurium TA100 in absence of S9 activation; format: toxicity, organism-based; conditions: salmonella enterica subsp. enterica serovar typhimurium
[7] = Terminal half life in Sprague-Dawley rat at 100 mg/kg, po or 10 mg/kg, iv; format: ADME, organism-based; conditions: in vivo, read-out: beta t1/2 (converted)
How it was run: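 Male Sprague-Dawley rats (250 g, 3 per dose group) received 100 mg/kg by oral gavage in 2% HPMC + 0.2% DOSS, or 10 mg/kg iv by tail vein in 10% ethanol/40% PEG/50% H2O. Blood was drawn at 0.033-24 h postdose for drug levels.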

[8] = Inhibition of sodium channel site 2
Rattus norvegicus [9] = assay: Antidiabetic activity in genetic Zucker fa/fa rat model assessed as increase in glucose disposal rate at 100 mg/kg, po daily once after 4 weeks by hyperinsulinemic-euglycemic clamp; format: functional
How it was run: (§4)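 Zucker fa/fa rats, cannulated 5 days beforehand and fasted 8 h, underwent the clamp after 4 weeks of dosing. [3-3H]glucose tracer was primed and infused, then insulin 25 (mU/kg)/min was started. Variable 50% dextrose held blood glucose at 100 mg/dL over 120 min, with tracer specific activity sampled at 110 and 120 min.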

[10] = Inhibition of CYP1A at 25 uM; format: ADME; how it was run: as §3
Rattus norvegicus [11] = assay: Antidiabetic activity in genetic Zucker fa/fa rat model assessed as reduction of glucose production at 100 mg/kg, po daily once after 3 weeks by pyruvate tolerance test; format: functional, organism-based; design: dose 100 mg/kg; how it was run: as §2
[12] = Terminal half life in C57BL/6 mouse at 100 mg/kg, po or 10 mg/kg, iv; format: ADME, organism-based; conditions: in vivo, read-out: beta t1/2 (converted)
How it was run: (§5)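 Male C57BL/6 mice (18-22 g; 3 per dose group per time point), given 100 mg/kg po as the hydrochloride salt in 2% HPMC + 0.2% DOSS, or 10 mg/kg iv by tail vein in 10% ethanol/40% polyethylene glycol/50% H2O. Plasma was taken at 5, 30, 120 and 360 min after dosing and drug levels were measured.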

Salmonella typhimurium [13] = assay: Mutagenic activity in Salmonella Typhimurium TA100 in presence of S9 activation; format: toxicity, organism-based; conditions: salmonella enterica subsp. enterica serovar typhimurium
Mus musculus [14] = assay: Antidiabetic activity in C57BL/6 mouse assessed as overt sign of hypoglycemia at 100 mg/kg, po daily once after 10 weeks; format: functional, organism-based; design: dose 100 mg/kg
How it was run: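 Lean chow-fed mice were dosed 100 mg/kg po daily in 2% HPMC + 0.2% DOSS for 10 weeks and watched for overt hypoglycemia.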

[15] = biological target: T1, Muscarinic acetylcholine receptor M2 (Homo sapiens, UniProt P08172); assay: Inhibition of muscarinic M2 receptor
T1 sequence (P08172 whole entry): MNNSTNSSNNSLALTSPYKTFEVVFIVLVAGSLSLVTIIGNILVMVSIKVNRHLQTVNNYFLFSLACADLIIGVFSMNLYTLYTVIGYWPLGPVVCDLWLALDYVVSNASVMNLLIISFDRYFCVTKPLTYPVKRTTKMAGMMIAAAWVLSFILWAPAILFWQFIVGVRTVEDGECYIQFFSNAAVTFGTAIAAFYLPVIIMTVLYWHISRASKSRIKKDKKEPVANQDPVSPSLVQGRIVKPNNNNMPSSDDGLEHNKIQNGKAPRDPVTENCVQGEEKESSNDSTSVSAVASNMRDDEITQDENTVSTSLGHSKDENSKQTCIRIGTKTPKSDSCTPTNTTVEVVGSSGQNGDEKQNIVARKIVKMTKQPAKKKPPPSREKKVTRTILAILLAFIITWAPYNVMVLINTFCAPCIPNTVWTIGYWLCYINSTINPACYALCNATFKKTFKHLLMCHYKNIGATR

Cytochrome P450 2D6 = Cytochrome P450 2D6 (Homo sapiens, UniProt P10635); assay: Inhibition of CYP2D6 at 25 uM; format: ADME; how it was run: as §3
Chain of Cytochrome P450 2D6 (P10635 whole entry): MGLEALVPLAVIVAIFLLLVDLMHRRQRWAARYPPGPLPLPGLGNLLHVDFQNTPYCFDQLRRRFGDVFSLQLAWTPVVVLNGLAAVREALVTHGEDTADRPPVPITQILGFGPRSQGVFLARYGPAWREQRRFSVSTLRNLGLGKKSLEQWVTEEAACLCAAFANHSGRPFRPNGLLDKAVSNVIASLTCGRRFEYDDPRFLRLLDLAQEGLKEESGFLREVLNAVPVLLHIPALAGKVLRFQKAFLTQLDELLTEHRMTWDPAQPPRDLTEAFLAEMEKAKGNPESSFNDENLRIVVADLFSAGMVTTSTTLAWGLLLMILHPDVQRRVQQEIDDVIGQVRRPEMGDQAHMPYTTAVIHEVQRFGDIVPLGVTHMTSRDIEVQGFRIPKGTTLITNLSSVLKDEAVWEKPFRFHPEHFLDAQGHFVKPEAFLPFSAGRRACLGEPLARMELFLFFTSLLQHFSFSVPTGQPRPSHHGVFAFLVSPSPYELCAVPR

Salmonella typhimurium [16] = assay: Mutagenic activity in Salmonella Typhimurium TA98 in presence of S9 activation; format: toxicity, organism-based; conditions: salmonella enterica subsp. enterica serovar typhimurium
Mus musculus [17] = assay: Toxicity in diet-induced obesity C57BL/6 mouse model assessed as red blood count at 100 mg/kg, po daily once for 10 weeks; format: organism-based; design: dose 100 mg/kg, route oral; conditions: in vivo, 1680 h; how it was run: as §1
[18] = biological target: Voltage-gated inwardly rectifying potassium channel KCNH2 (Homo sapiens, UniProt Q12809); assay: Inhibition of human ERG by patch clamp method
Chain of Voltage-gated inwardly rectifying potassium channel KCNH2 (Q12809 whole entry): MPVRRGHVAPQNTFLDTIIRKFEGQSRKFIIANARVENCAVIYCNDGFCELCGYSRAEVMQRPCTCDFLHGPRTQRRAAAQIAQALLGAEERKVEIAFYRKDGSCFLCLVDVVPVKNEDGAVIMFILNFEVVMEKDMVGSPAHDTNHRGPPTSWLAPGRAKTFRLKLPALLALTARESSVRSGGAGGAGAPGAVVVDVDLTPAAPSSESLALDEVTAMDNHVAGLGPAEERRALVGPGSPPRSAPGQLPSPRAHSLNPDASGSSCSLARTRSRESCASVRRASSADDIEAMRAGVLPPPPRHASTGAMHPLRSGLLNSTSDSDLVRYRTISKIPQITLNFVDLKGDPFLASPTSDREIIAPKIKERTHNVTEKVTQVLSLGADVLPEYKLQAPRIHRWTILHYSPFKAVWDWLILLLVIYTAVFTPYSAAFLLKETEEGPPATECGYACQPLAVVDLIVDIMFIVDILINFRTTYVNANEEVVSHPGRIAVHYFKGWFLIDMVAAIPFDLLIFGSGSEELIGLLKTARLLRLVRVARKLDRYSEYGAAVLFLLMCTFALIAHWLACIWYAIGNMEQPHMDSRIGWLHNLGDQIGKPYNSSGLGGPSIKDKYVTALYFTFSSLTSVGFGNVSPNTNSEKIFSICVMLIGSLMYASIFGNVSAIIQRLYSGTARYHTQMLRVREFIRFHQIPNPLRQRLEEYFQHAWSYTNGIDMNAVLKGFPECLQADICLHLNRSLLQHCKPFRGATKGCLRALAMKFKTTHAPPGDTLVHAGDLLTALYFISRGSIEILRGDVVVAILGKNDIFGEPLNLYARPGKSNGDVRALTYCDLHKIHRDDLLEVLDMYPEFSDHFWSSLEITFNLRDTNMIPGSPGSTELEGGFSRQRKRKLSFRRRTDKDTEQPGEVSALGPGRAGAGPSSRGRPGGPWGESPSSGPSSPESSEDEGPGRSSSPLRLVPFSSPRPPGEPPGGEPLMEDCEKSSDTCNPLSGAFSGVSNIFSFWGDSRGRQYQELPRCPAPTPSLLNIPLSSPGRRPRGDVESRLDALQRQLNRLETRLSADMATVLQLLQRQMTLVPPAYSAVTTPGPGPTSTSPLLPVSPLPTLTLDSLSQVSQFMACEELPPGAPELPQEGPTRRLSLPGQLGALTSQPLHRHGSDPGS
How it was run: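 hERG was measured by patch clamp.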

Cytochrome P450 2C19 = Cytochrome P450 2C19 (Homo sapiens, UniProt P33261); assay: Inhibition of CYP2C19 at 25 uM; format: ADME; how it was run: as §3
Chain of Cytochrome P450 2C19 (P33261 whole entry): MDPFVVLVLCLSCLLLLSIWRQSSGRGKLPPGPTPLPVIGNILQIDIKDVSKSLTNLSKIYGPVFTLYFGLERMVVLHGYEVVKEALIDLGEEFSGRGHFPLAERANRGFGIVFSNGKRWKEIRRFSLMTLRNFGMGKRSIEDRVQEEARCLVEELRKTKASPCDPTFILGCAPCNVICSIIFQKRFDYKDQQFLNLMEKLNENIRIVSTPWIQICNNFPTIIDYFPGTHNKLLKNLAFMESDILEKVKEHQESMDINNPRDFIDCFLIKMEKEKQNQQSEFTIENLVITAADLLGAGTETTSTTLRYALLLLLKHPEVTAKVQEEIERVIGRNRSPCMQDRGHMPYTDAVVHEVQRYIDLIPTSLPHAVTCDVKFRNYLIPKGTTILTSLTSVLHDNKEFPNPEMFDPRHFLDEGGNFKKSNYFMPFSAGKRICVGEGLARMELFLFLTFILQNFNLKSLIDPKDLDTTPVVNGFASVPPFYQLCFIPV

Mus musculus [19] = assay: Liver toxicity in diet-induced obesity C57BL/6 mouse model at 100 mg/kg, po daily once after 10 weeks; format: organism-based; design: dose 100 mg/kg, route oral; conditions: in vivo, 1680 h; how it was run: as §1
Rattus norvegicus [20] = assay: Antidiabetic activity in genetic Zucker fa/fa rat model assessed as increase in glucose infusion rate at 100 mg/kg, po daily once after 4 weeks by hyperinsulinemic-euglycemic clamp; format: functional; how it was run: as §4
Mus musculus [21] = assay: Toxicity in diet-induced obesity C57BL/6 mouse model assessed as hematocrit at 100 mg/kg, po daily once for 10 weeks; format: organism-based; design: dose 100 mg/kg, route oral; conditions: in vivo, 1680 h; how it was run: as §1
[22] = Cmax in C57BL/6 mouse at 100 mg/kg, po or 10 mg/kg, iv; format: ADME, organism-based; conditions: in vivo; how it was run: as §5

O=C(Nc1ccccc1-c1cn2c(CN3CCNCC3)csc2n1)c1cnc2ccccc2n1
Activity (Mus musculus [1]): Active
Activity (Mus musculus [2]): Active
Activity (Rattus norvegicus [3]): Active
Activity (Mus musculus [4]): 15%
Activity (Mus musculus [5]): Active
Activity (Cytochrome P450 3A4): Not Active
Activity (Salmonella typhimurium [6]): Non-toxic
half-life [7]: 8.4 h
pIC50 [8]: 5.47
Activity (Rattus norvegicus [9]): 20%
Activity [10]: Not Active
Activity (Rattus norvegicus [11]): Active
half-life [12]: 5 h
Activity (Salmonella typhimurium [13]): Non-toxic
Activity (Mus musculus [14]): inactive
pIC50 [15]: 5.20
Activity (Cytochrome P450 2D6): Not Active
Activity (Salmonella typhimurium [16]): Non-toxic
Activity (Mus musculus [17]): Active
pIC50 [18]: < 5.00
Activity (Cytochrome P450 2C19): Not Active
Activity (Mus musculus [19]): Non-toxic
Activity (Rattus norvegicus [20]): 35%
Activity (Mus musculus [21]): Active
Cmax [22]: 1000 nM
